For ten molecules, IC50 and Intensity of erythemia results are on record in ChEMBL document CHEMBL1132148, “Synthesis and biological activity of (hydroxymethyl)- and (diethylaminomethyl)benzopsoralens” (J Med Chem, 1999).

The nature of experiment [1]: The IC50-dark is the drug concentration necessary to induce a 50% inhibition of DNA synthesis by incubation at the ground state by keeping mammalian cells in the dark. The experiment is classed as functional. The procedure, abridged: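 Ehrlich cells (Lettré strain) in PBS received compound at room temperature without irradiation, with final DMSO ≤0.5%. They were then held 30 min at 37 °C in the dark with 40 kBq·mL-1 [3H]thymidine. DNA-incorporated radioactivity is expressed as % of untreated controls, and IC50 is the concentration giving 50% inhibition.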

Experiment [2] is described as follows: The IC50-UVA is the dose of UVA light which in the presence of fixed drug concentration (20 uM) is necessary to induce a 50% inhibition of DNA synthesis by incubation at the ground state by keeping mammalian cells in the dark. The format is functional. The procedure, abridged: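 Ehrlich cells (Lettré strain) at 2 × 10^7 cells·mL-1 in PBS were irradiated with increasing UVA doses in the presence of 20 μM compound, with final DMSO ≤0.5%. Then 10^6 cells were labelled with 40 kBq·mL-1 [3H]thymidine for 30 min at 37 °C. Incorporation is given as % of untreated control, and IC50-UVA is the UVA dose (kJ·m-2) giving 50% inhibition.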

A short description of experiment [3]: The IC50-dark is the drug concentration necessary to induce a 50% inhibition of clonal growth by incubation at the ground state by keeping mammalian cells in the dark. The format is functional. The procedure, abridged: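 HeLa cells seeded at 1.5–2 × 10^5 were exposed after 24 h to compound in serum-containing growth medium for 3 h at 37 °C under 5% CO2, in the dark and without UVA. Controls had 0.5% DMSO. Afterwards 200 cells were replated and grown 7 days, and colonies of ≥50 cells were counted. IC50 is the concentration halving clonal efficiency.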

Experiment [4] is described as follows: The IC50-UVA is the dose of UVA light which in the presence of fixed drug concentration (20 uM) is necessary to induce a 50% inhibition of clonal growth by incubation at the ground state by keeping mammalian cells in the dark. The experiment is classed as functional. The procedure, abridged:
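HeLa cells were grown in F-12 Ham with 5% FCS at 37 °C under 5% CO2, seeded at 1.5–2 × 10^5 and given 20 μM compound after 24 h. Cells had 15 min of dark uptake, then increasing UVA doses. Afterwards 200 cells were replated in 10% FCS medium for 7 days and colonies of ≥50 cells were counted. Clonal efficiency is colonies over cells seeded. IC50-UVA is the UVA dose giving 50% inhibition.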

For experiment [5], the species on record is Cavia porcellus. The experiment is described as follows: Phototoxicity on guinea pig skin was calculated at concentration of 30 uM.cm-2 and UVA light dose 20 kJ.me-2.-- indicates no erythemia. The experiment is classed as functional, organism-based. The procedure, abridged: (§1)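 Depilated albino guinea pigs (outbred Dunkin-Hartley) received test compounds topically as 4.5 mM methanol solutions and were then exposed to UVA. The read-out was erythema scoring.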

The species entered for experiment [6] is Cavia porcellus. The experiment in a line: Phototoxicity on guinea pig skin was calculated at concentration of 4 uM.cm-2 and UVA light dose 5 kJ.me-2.+-- barely erythemia. The experiment is classed as functional, organism-based. The procedure, abridged:
as §1

The species named for experiment [7] is Cavia porcellus. The experiment in a line: Phototoxicity on guinea pig skin was calculated at concentration of 2 uM.cm-2 and UVA light dose 5 kJ.me-2.-- indicates no erythemia. The experiment is classed as functional, organism-based. The procedure, abridged:
as §1

Experiment [8] is filed under the species Cavia porcellus. The experiment in a line: Phototoxicity on guinea pig skin was calculated at concentration of 30 uM.cm-2 and UVA light dose 5 kJ.me-2. ++++ medium erythemia. The format is functional, organism-based. The settings on record: in the assay text read “strong erythema with edema” for “medium erythemia”. The procedure, abridged:
as §1

Molecules are shown by their SMILES. Activity calls are given as the source filed them. No cut-off for these calls is given here.

With `CCN(CC)Cc1cc2cc3c(cc2oc1=O)oc1ccccc13`, the IC50 is greater than 30 µM in experiment [1], greater than 30 kJ m**-2 in experiment [2], greater than 30 µM in experiment [3] and greater than 30 kJ m**-2 in experiment [4]. In the experiment listed under Cavia porcellus [5], the Intensity of erythemia result was “no erythemia”.

As to `CCN(CC)Cc1ccc2c(c1)oc1cc3oc(=O)cc(C)c3cc12`, the IC50 in experiment [1] is greater than 30 µM; in experiment [2] it was 2.22 kJ m**-2; in experiment [3], greater than 30 µM; in experiment [4], 1.83 kJ m**-2. Besides, in the experiment listed under Cavia porcellus [5], the Intensity of erythemia result was “no erythemia”.

With `O=c1ccc2c(CO)c3c(cc2o1)oc1ccccc13`, the IC50 in experiment [1] was found to be 10.9 µM; in experiment [2], 8.3 kJ m**-2; in experiment [3], 25 µM; in experiment [4], 0.23 kJ m**-2. In addition, the Intensity of erythemia entry in the experiment filed under Cavia porcellus [5] is “no erythemia”.

Consider `CCN(CC)Cc1c2oc(=O)ccc2cc2c1oc1ccccc12`, for which the IC50 in experiment [1] worked out at 10.7 µM; in experiment [2] it was 9.3 kJ m**-2; in experiment [3], 10.7 µM; in experiment [4], 0.65 kJ m**-2. Moreover, in the experiment listed under Cavia porcellus [5], the Intensity of erythemia entry is “no erythemia”.

On to `O=c1oc2cc3oc4ccccc4c3cc2cc1CO`, for which the IC50 in experiment [1] was greater than 30 µM; in experiment [2], 16.8 kJ m**-2; in experiment [3], greater than 30 µM; in experiment [4] it was 1.06 kJ m**-2. Moreover, the Intensity of erythemia entry in the experiment listed under Cavia porcellus [5] is “no erythemia”.

Turning to `O=c1ccc2cc3c(oc4ccccc43)c(CO)c2o1`, the IC50 came out at 3 µM in experiment [1], 0.97 kJ m**-2 in experiment [2], 6.8 µM in experiment [3] and 0.19 kJ m**-2 in experiment [4]. Besides, the Intensity of erythemia entry in the experiment filed under Cavia porcellus [5] was “no erythemia”.

`Cc1cc(=O)oc2cc3oc4cc(CO)ccc4c3cc12`: the IC50 in experiment [1] is greater than 30 µM; in experiment [2], 0.48 kJ m**-2; in experiment [3], greater than 30 µM; in experiment [4], 0.16 kJ m**-2. The Intensity of erythemia result in the experiment filed under Cavia porcellus [5] is “no erythemia”.

Turning to `CCN(CC)Cc1c2ccc(=O)oc2cc2oc3ccccc3c12`, the IC50 in experiment [1] is greater than 30 µM; in experiment [2] it was greater than 30 kJ m**-2; in experiment [3], greater than 30 µM; in experiment [4] it was greater than 30 kJ m**-2. Further, the Intensity of erythemia entry in the experiment filed under Cavia porcellus [5] was “no erythemia”.

As for `O=c1cc(CO)c2cc3c(cc2o1)oc1ccccc13`, the IC50 in experiment [1] was 0.94 µM; in experiment [2], 0.67 kJ m**-2; in experiment [3], 3.8 µM; in experiment [4], 0.11 kJ m**-2. In addition, the Intensity of erythemia entry in the experiment filed under Cavia porcellus [5] is “no erythemia”.

As for `COc1c2occc2cc2ccc(=O)oc12` [METHOXSALEN], the IC50 was greater than 30 µM in experiment [1], 3.59 kJ m**-2 in experiment [2], greater than 30 µM in experiment [3] and 1.23 kJ m**-2 in experiment [4]. In addition, the Intensity of erythemia result in the experiment listed under Cavia porcellus [6] was “Partially active”. Moreover, the Intensity of erythemia result in the experiment filed under Cavia porcellus [7] is “inactive”. Further, the Intensity of erythemia entry in the experiment filed under Cavia porcellus [8] was “Active”.
